# Assay results taken from ChEMBL document CHEMBL4152382, “Discovery of Tarantula Venom-Derived NaV1.7-Inhibitory JzTx-V Peptide 5-Br-Trp24 Analogue AM-6120 with Systemic Block of Histamine-Induced Pruritis” (J Med Chem, 2018).
# Active and inactive are the calls of the source. No cut-off for these calls is given here.
# Legend:
# [1] = Ratio of plasma concentration in C57/BL6 mouse model of histamine-induced pruritis at 1 mg/kg, sc to IC50 for Nav1.7 in C57/BL6 mouse DRG neurons by whole cell manual patch clamp assay; type: ADME, organism-based; conditions: in vivo
# [2] = tested on: Mus musculus; assay: In vivo inhibition of Nav1.7 in C57/BL6 mouse model of histamine-induced pruritis assessed as reduction in scratching bouts at 1 mg/kg, sc dosed 2 hrs before histamine challenge and measured for 15 mins relative to control; type: functional
# Summary of the method: (§1)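 Male C57Bl/6 mice aged 8–10 weeks; nape shaved under 3% isoflurane the day before, with 15 min chamber acclimation. Peptide given sc 2 h before intradermal histamine dichloride (8.15 mM, 100 μL); vehicle was PBS with 1% MSA. Scratch bouts video-recorded for 15 min, blinded scoring; n = 8–10 per group; one-way ANOVA with Dunnett's test versus vehicle.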
# [3] = MRT in C57/BL6 mouse at 2 mg/kg, sc by LC-MS/MS analysis; type: ADME, organism-based; conditions: in vivo
# Summary of the method: (§2)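 Male C57Bl/6 mice, n = 3 per time point, given a single 2 mg/kg subcutaneous dose. Plasma levels were quantified by LC-MS/MS over time, and pharmacokinetic parameters were derived from the plasma profiles. Data are reported as mean ± SEM for each time point.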
# [4] = biological target: Sodium channel protein type 10 subunit alpha (Homo sapiens, UniProt Q9Y5Y9); assay: Inhibition of human Nav1.8 expressed in HEK293 cells after 10 mins by patchxpress-based electrophysiology; type: cell-based
# [5] = biological target: T1, Sodium channel protein type 9 subunit alpha (Mus musculus, UniProt Q62205); assay: Inhibition of mouse Nav1.7 expressed in HEK293 cells after 10 mins by patchxpress-based electrophysiology; type: cell-based
# T1 sequence (Q62205 whole entry): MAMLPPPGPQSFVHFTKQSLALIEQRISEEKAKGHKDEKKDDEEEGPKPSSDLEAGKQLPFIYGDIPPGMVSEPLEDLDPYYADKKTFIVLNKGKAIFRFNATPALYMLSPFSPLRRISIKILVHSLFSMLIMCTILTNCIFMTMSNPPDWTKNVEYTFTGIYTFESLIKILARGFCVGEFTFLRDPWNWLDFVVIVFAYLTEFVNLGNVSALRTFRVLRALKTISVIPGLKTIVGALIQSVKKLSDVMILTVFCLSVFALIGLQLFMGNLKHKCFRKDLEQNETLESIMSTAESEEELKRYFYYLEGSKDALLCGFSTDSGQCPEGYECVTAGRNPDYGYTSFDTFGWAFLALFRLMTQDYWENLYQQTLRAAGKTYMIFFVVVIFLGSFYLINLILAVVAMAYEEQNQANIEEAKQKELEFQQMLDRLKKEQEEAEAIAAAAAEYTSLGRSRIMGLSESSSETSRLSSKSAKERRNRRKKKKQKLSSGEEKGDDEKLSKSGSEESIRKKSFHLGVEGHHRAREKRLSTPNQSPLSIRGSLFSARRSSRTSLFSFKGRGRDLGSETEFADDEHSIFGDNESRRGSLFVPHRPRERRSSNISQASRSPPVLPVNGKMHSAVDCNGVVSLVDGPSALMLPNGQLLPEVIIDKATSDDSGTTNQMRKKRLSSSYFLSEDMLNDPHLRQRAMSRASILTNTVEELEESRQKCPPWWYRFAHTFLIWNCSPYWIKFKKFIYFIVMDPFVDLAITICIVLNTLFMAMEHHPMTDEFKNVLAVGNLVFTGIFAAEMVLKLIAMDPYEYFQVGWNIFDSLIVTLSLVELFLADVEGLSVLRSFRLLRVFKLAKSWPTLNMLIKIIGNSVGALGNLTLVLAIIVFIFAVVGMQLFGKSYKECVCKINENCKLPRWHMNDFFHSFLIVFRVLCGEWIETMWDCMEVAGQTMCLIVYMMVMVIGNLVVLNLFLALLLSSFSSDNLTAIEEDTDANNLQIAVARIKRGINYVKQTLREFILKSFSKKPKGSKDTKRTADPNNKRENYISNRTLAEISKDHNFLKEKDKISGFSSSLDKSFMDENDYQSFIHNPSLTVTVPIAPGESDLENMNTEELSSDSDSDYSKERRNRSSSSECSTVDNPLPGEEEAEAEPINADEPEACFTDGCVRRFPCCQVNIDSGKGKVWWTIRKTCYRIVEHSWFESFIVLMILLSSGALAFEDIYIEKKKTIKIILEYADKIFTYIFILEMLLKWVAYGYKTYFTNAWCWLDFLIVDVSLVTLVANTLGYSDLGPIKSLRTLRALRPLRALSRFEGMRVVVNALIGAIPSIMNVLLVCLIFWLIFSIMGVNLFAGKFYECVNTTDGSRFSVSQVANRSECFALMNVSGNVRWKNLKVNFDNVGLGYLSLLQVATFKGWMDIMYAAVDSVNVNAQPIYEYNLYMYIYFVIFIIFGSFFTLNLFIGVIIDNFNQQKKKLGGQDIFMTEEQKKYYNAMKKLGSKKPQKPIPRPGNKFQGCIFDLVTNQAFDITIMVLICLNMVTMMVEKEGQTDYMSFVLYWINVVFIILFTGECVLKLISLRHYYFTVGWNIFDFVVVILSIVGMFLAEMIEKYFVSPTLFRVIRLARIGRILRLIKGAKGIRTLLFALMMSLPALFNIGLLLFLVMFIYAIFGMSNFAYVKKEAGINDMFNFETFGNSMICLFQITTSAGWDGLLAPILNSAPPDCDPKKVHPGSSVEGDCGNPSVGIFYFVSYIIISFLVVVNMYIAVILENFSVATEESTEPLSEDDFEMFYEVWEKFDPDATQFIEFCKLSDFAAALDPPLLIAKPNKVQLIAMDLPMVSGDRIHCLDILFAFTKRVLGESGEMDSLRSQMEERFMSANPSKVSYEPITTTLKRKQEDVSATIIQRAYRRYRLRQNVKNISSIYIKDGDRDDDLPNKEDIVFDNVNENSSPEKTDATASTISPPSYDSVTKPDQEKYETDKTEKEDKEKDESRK
# [6] = tested on: Mus musculus; assay: Toxicity in C57/BL6 mouse assessed as effect on locomotor activity at 2 mg/kg, sc by open field assay; type: organism-based; conditions: in vivo
# [7] = Plasma concentration in C57/BL6 mouse model of histamine-induced pruritis at 1 mg/kg, sc; type: ADME, organism-based; conditions: in vivo
# Summary of the method: (§3)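 Dosing was 2 h before an intradermal nape injection of histamine (8.15 mM, 100 μL). Scratching was videorecorded for 15 min by blinded experimenters, and peptide plasma concentrations were analysed from the same study.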
# [8] = AUCt in C57/BL6 mouse at 2 mg/kg, sc by LC-MS/MS analysis; type: ADME, organism-based; conditions: in vivo; summary of the method: as §2
# [9] = Plasma concentration in C57/BL6 mouse model of histamine-induced pruritis at 2 mg/kg, sc; type: ADME, organism-based; conditions: in vivo; summary of the method: as §3
# [10] = Plasma concentration in C57/BL6 mouse model of histamine-induced pruritis at 0.5 mg/kg, sc; type: ADME, organism-based; conditions: in vivo; summary of the method: as §3
# [11] = Inhibition of TTX-resistant sodium channel-mediated currents in C57/BL6 mouse DRG neurons by whole cell manual patch clamp assay; conditions: C57/BL6, DRG neuron
# [12] = biological target: Sodium channel protein type 8 subunit alpha (Homo sapiens, UniProt Q9UQD0); assay: Inhibition of human Nav1.6 expressed in HEK293 cells at holding potential of -125 mV […] by patchxpress-based electrophysiology assay; type: cell-based
# [13] = tested on: Mus musculus; assay: Volume of distribution at steady state in C57/BL6 mouse at 2 mg/kg, sc by LC-MS/MS analysis; type: ADME, organism-based; conditions: in vivo; summary of the method: as §2
# [14] = biological target: T1, Sodium channel protein type 9 subunit alpha; assay: Inhibition of Nav1.7 in C57/BL6 mouse DRG neurons assessed as reduction in TTX sensitive sodium channel-mediated currents by whole cell manual patch clamp assay
# [15] = Apparent […] clearance in C57/BL6 mouse at 2 mg/kg, sc by LC-MS/MS analysis; type: ADME, organism-based; conditions: in vivo; summary of the method: as §2
# [16] = Ratio of plasma concentration in C57/BL6 mouse model of histamine-induced pruritis at 2 mg/kg, sc to IC50 for Nav1.7 in C57/BL6 mouse DRG neurons by whole cell manual patch clamp assay; type: ADME, organism-based; conditions: in vivo
# [17] = Half life in C57/BL6 mouse at 2 mg/kg, sc by LC-MS/MS analysis; type: ADME, organism-based; conditions: in vivo; summary of the method: as §2
# [18] = biological target: Sodium channel protein type 4 subunit alpha (Homo sapiens, UniProt P35499); assay: Inhibition of human Nav1.4 expressed in HEK293 cells at holding potential of -125 mV […] by patchxpress-based electrophysiology assay; type: cell-based
# [19] = Ratio of plasma concentration in C57/BL6 mouse model of histamine-induced pruritis at 0.5 mg/kg, sc to IC50 for Nav1.7 in C57/BL6 mouse DRG neurons by whole cell manual patch clamp assay; type: ADME, organism-based; conditions: in vivo
# [20] = Plasma concentration in C57/BL6 mouse at 2 mg/kg, sc after 30 mins by LC-MS/MS analysis; type: ADME, organism-based; conditions: in vivo, 0.5 h; summary of the method: as §2
# [21] = tested on: Mus musculus; assay: In vivo inhibition of Nav1.7 in C57/BL6 mouse model of histamine-induced pruritis assessed as reduction in scratching bouts at 0.5 mg/kg, sc dosed 2 hrs before histamine challenge and measured for 15 mins relative to control; type: functional; summary of the method: as §1
# [22] = Cmax in C57/BL6 mouse at 2 mg/kg, sc by LC-MS/MS analysis; type: ADME, organism-based; set-up: dose 2 mg/kg, route subcutaneous; conditions: in vivo; summary of the method: as §2
# [23] = biological target: Sodium channel protein type 9 subunit alpha (Homo sapiens, UniProt Q15858); assay: Inhibition of human Nav1.7 expressed in HEK293 cells at holding potential of -125 mV […] by patchxpress-based electrophysiology assay; type: cell-based
# [24] = Tmax in C57/BL6 mouse at 2 mg/kg, sc by LC-MS/MS analysis; type: ADME, organism-based; conditions: in vivo; summary of the method: as §2
# [25] = biological target: Sodium channel protein type 5 subunit alpha (Homo sapiens, UniProt Q14524); assay: Inhibition of human Nav1.5 expressed in HEK293 cells at holding potential of […] after 10 mins by patchxpress-based electrophysiology assay; type: cell-based
# Sodium channel protein type 5 subunit alpha, sequence (Q14524 whole entry): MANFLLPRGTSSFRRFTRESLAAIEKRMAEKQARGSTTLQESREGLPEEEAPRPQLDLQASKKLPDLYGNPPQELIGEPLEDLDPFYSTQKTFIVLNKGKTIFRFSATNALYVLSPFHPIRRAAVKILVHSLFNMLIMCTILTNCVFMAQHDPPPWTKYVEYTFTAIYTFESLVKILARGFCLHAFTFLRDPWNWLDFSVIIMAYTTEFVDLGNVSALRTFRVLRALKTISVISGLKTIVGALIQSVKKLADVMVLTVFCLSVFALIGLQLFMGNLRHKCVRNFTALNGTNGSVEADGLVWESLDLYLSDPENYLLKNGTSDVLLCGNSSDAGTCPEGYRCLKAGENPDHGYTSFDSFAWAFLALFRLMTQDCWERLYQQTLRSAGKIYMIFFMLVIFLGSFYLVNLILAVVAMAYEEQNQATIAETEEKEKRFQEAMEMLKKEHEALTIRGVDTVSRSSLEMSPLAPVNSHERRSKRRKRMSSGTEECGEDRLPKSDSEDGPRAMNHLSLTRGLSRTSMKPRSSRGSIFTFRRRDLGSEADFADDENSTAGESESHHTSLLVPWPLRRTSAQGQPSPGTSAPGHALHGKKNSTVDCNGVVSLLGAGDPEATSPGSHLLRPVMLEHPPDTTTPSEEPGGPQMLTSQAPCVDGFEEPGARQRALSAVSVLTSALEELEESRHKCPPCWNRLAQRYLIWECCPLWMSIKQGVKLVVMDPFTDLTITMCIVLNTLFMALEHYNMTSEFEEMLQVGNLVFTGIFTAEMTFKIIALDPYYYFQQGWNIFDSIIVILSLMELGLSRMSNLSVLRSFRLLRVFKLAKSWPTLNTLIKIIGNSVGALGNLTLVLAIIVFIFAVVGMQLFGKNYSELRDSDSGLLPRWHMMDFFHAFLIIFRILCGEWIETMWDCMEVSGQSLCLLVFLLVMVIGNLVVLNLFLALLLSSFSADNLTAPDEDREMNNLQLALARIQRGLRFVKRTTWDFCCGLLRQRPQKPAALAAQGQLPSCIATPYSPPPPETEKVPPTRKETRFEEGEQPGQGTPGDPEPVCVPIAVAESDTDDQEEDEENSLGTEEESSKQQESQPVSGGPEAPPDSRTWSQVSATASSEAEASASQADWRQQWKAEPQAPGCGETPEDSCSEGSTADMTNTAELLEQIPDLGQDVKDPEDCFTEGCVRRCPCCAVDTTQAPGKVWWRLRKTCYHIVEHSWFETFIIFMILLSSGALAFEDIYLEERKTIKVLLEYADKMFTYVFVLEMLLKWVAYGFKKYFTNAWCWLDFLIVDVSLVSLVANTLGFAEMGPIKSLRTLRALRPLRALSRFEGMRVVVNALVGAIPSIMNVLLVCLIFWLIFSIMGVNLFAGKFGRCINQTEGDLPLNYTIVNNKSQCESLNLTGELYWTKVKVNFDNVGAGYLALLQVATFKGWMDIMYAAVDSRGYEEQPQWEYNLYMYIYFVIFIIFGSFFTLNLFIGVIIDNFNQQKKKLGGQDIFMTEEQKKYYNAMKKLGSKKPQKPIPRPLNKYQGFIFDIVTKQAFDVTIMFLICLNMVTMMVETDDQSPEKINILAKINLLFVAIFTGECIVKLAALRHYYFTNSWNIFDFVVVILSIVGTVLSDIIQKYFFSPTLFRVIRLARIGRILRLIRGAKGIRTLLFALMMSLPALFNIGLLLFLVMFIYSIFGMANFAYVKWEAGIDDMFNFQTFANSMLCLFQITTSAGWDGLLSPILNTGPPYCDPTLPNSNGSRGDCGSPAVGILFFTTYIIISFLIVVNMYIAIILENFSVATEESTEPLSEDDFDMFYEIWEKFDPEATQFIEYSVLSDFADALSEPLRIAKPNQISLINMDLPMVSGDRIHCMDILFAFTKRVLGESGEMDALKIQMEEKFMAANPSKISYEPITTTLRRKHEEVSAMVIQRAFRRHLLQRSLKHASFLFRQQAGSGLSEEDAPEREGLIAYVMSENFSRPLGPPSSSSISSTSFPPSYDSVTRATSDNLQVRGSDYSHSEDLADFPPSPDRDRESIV
# [26] = tested on: Mus musculus; assay: In vivo inhibition of Nav1.7 in C57/BL6 mouse model of histamine-induced pruritis assessed as reduction in scratching bouts at 2 mg/kg, sc dosed 2 hrs before histamine challenge and measured for 15 mins relative to control; type: functional; summary of the method: as §1
# [27] = tested on: Mus musculus; assay: Toxicity in C57/BL6 mouse assessed as effect on locomotor activity at 1 mg/kg, sc by open field assay; type: organism-based; conditions: in vivo
structure (smiles),measurement,setting,value
C#CC[C@H](NC(=O)[C@@H](N)CCC(=O)O)C(=O)N[C@H]1CSSC[C@@H]2NC(=O)[C@@H]3CSSC[C@@H](C(=O)N[C@@H](CCCNC(=N)N)C(=O)N[C@@H](CCCCN)C(=O)N[C@@H](CCC(=O)O)C(=O)N[C@H](C(N)=O)[C@@H](C)CC)NC(=O)[C@H](Cc4c[nH]c5ccc(Br)cc45)NC(=O)[C@H](CC(C)C)NC(=O)[C@H](CCCCN)NC(=O)[C@H](CSSC[C@H](NC(=O)[C@H]([C@@H](C)O)NC(=O)[C@H](Cc4c[nH]c5ccccc45)NC(=O)[C@H](CCCC)NC(=O)[C@H](Cc4c[nH]c5ccccc45)NC(=O)[C@H](CCCCN)NC(=O)[C@H](CCC(N)=O)NC1=O)C(=O)N[C@@H](CC(=O)O)C(=O)N[C@@H](CO)C(=O)N[C@@H](C)C(=O)N[C@@H](CCCNC(=N)N)C(=O)N[C@@H](C)C(=O)N3)NC(=O)[C@H](CCCNC(=N)N)NC(=O)[C@H](CC(C)C)NC(=O)CNC(=O)[C@H](CCC(=O)O)NC2=O,Ratio,[1],59
same,inhibition in vivo at 1 mg/kg,[2],22.5%
same,MRT,[3],3.7 h
same,IC50,[4],> 1 µM
same,IC50,[5],0.0054 µM
same,Activity,[6],Non-Toxic
same,concentration,[7],300 nM
same,AUC(0-t),[8],4.5 µM·h
same,concentration,[9],535 nM
same,concentration,[10],122 nM
same,IC50,[11],> 10 µM
same,IC50,[12],0.104 µM
same,Vdss,[13],0.444 L/kg
same,IC50,[14],0.0051 µM
same,CL/F,[15],2 mL/min/kg
same,Ratio,[16],105
same,half-life,[17],4.95 h
same,IC50,[18],0.104 µM
same,Ratio,[19],24
same,Drug uptake,[20],Active
same,inhibition in vivo at 0.5 mg/kg,[21],7.3%
same,Cmax,[22],1480 nM
same,IC50,[23],0.0008 µM
same,Tmax,[24],0.5 h
same,IC50,[25],6.64 µM
same,inhibition in vivo at 2 mg/kg,[26],88.9%
C#CC[C@H](N)C(=O)N[C@@H](Cc1ccc(O)cc1)C(=O)N[C@H]1CSSC[C@@H]2NC(=O)[C@@H]3CSSC[C@@H](C(=O)N[C@@H](CCCNC(=N)N)C(=O)N[C@@H](CCCCN)C(=O)N[C@@H](CCC(=O)O)C(=O)N[C@H](C(N)=O)[C@@H](C)CC)NC(=O)[C@H](Cc4c[nH]c5ccccc45)NC(=O)[C@H](CC(C)C)NC(=O)[C@H](CCCCN)NC(=O)[C@H](CSSC[C@H](NC(=O)[C@H]([C@@H](C)O)NC(=O)[C@H](Cc4c[nH]c5ccccc45)NC(=O)[C@H](CCCC)NC(=O)[C@H](Cc4c[nH]c5ccccc45)NC(=O)[C@H](CCCCN)NC(=O)[C@H](CCC(N)=O)NC1=O)C(=O)N[C@@H](CC(=O)O)C(=O)N[C@@H](CO)C(=O)N[C@@H](CCCCN)C(=O)N[C@@H](CCCNC(=N)N)C(=O)N[C@@H](C)C(=O)N3)NC(=O)[C@H](CCCNC(=N)N)NC(=O)[C@H](CC(C)C)NC(=O)CNC(=O)[C@H](CCC(=O)O)NC2=O,Ratio,[1],6.5
same,Activity,[2],inactive
same,IC50,[4],> 1 µM
same,IC50,[14],0.009 µM
same,IC50,[23],0.0005 µM
same,IC50,[25],3.07 µM
same,Activity,[27],Non-Toxic
